In paper PMC3019337 (ChemMedChem, 2010):

Experiments:
Test in all cases: stopped-flow CO2 hydration assay
Assay type in all cases: biochemical
hCA VII = hCA VII (Homo sapiens, UniProt P43166)
Method in brief: (§1)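 Enzyme-catalysed CO2 hydration was followed by stopped-flow at 557 nm with 0.2 mM phenol red in 20 mM HEPES pH 7.5 and 20 mM Na2SO4. Initial rates were taken over 10–100 s at five CO2 levels (1.7–17 mM). Enzyme was preincubated 15 min at room temperature with six inhibitor concentrations (100 µM–0.1 nM). Uncatalysed rate was subtracted; Ki came from nonlinear least squares, mean of ≥3 determinations.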

hCA XII = hCA XII (Homo sapiens, UniProt O43570)
Sequence of hCA XII (O43570 25-354): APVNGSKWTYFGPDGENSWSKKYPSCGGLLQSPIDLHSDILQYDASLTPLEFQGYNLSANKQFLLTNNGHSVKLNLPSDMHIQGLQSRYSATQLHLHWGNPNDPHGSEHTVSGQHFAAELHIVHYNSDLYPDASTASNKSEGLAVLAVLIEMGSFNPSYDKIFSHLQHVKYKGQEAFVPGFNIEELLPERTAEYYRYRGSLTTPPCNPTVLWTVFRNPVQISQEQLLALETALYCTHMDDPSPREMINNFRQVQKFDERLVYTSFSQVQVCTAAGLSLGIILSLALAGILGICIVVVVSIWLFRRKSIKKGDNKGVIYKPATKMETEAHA
Method in brief: as §1

hCA XIII = hCA XIII (Homo sapiens, UniProt Q8N1Q1)
Sequence of hCA XIII (Q8N1Q1 whole entry): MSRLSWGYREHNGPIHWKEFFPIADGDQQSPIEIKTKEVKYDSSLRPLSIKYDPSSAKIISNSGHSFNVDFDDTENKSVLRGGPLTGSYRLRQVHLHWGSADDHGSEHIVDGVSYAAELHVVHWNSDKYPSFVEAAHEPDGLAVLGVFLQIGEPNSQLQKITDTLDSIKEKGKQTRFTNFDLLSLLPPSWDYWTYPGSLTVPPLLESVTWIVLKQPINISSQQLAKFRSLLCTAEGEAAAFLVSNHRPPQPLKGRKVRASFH
Method in brief: as §1

hCA VA = hCA VA (Homo sapiens, UniProt P35218)
Sequence of hCA VA (P35218 39-305): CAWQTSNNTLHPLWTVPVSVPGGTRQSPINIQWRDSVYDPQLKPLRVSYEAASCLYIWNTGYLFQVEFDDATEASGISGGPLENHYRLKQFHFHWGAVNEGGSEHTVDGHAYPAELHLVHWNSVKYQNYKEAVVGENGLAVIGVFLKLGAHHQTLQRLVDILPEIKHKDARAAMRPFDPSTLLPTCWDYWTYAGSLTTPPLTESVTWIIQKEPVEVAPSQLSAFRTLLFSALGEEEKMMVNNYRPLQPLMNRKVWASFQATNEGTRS
Method in brief: as §1

hCA I = hCA I (Homo sapiens, UniProt P00915)
Sequence of hCA I (P00915 2-261): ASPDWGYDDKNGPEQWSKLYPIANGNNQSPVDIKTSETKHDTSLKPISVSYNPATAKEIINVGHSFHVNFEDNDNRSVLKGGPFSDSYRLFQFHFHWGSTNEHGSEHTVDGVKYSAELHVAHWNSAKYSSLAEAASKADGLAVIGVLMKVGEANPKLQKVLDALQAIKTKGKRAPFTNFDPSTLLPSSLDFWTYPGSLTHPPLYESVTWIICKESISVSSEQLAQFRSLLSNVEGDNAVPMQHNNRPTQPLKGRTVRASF
Method in brief: as §1

hCA III = hCA III (Homo sapiens, UniProt P07451)
Sequence of hCA III (P07451 2-260): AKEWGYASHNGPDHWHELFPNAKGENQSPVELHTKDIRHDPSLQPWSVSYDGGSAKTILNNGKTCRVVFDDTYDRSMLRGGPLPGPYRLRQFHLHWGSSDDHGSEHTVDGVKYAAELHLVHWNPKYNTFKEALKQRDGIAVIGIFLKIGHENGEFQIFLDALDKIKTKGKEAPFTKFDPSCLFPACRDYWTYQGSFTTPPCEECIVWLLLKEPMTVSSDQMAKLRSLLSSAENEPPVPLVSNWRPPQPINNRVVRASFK
Method in brief: as §1

hCA IX = hCA IX (Homo sapiens, UniProt Q16790)
Method in brief: as §1

hCA VB = hCA VB (Homo sapiens, UniProt Q9Y2D0)
Sequence of hCA VB (Q9Y2D0 34-317): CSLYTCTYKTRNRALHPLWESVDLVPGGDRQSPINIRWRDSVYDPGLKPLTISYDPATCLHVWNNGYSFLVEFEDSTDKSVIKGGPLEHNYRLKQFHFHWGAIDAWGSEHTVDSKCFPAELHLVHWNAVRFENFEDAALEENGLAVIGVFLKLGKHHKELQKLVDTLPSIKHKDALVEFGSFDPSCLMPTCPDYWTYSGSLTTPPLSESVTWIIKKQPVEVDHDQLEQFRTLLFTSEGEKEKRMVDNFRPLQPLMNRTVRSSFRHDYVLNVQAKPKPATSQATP
Method in brief: as §1

hCA IV = hCA IV (Homo sapiens, UniProt P22748)
Sequence of hCA IV (P22748 19-284): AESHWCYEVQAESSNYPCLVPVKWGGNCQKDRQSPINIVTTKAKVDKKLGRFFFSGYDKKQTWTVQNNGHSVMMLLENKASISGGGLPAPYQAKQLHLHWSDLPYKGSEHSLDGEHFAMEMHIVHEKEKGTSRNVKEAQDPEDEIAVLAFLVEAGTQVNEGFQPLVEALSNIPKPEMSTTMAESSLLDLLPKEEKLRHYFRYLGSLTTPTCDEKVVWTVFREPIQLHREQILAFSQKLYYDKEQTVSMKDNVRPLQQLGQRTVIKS
Method in brief: as §1

mCA XV = molecular target: T1, mCA XV (Mus musculus, UniProt Q99N23)
T1 sequence (Q99N23 19-324): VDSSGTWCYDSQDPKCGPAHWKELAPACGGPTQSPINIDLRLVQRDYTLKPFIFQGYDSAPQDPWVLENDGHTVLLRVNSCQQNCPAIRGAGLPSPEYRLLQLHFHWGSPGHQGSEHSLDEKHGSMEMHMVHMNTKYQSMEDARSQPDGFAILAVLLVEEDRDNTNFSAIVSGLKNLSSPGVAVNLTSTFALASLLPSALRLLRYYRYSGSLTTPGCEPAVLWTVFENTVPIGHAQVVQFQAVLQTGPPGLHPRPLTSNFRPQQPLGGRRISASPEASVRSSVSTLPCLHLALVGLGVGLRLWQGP
Method in brief: as §1

hCA II = hCA II (Homo sapiens, UniProt P00918)
Method in brief: as §1

hCA VI = hCA VI (Homo sapiens, UniProt P23280)
Sequence of hCA VI (P23280 18-308): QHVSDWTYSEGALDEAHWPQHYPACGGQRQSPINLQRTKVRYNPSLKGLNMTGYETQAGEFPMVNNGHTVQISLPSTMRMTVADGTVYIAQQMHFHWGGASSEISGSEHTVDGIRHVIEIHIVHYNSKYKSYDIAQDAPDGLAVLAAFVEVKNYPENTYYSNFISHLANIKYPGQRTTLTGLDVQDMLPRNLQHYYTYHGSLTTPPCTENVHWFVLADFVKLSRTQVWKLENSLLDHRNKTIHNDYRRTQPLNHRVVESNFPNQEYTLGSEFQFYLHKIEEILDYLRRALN
Method in brief: as §1

Sequence of hCA VII (P43166 whole entry): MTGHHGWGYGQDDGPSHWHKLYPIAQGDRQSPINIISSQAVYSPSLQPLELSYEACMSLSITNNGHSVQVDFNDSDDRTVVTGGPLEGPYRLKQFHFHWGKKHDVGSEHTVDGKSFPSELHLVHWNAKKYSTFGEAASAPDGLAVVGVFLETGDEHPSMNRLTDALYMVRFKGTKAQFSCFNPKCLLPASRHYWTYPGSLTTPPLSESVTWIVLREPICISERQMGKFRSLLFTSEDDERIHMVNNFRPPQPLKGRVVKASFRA

| Ki (hCA VII) [µM] | Ki (hCA XII) [µM] | Ki (hCA XIII) [µM] | Ki (hCA VA) [µM] | Ki (hCA I) [µM] | Ki (hCA III) [µM] | Ki (hCA IX) [µM] | Ki (hCA VB) [µM] | Ki (hCA IV) [µM] | Ki (mCA XV) [µM] | Ki (hCA II) [µM] | Ki (hCA VI) [µM] | SMILES |
| --- | --- | --- | --- | --- | --- | --- | --- | --- | --- | --- | --- | --- |
| 3.4 | 4 | 10.4 | 4.6 | 9.1 | 9.5 | 9.5 | 4.3 | 4.3 | 2.8 | 3.6 | 3.5 | Cc1occc(=O)c1O [compound 1, maltol] |
| 3.6 | 4.5 | 10.4 | 4.2 | 8.3 | 8.4 | 10 | 4 | 4.6 |  | 4 | 3.2 | Cc1occc(=S)c1O [compound 2, thiomaltol] |
| 3.6 | 4.8 | 10.8 | 4 | 9.4 | 7.5 | 9.2 | 3.8 | 4.4 | 4.7 | 4.1 | 3.6 | On1ccccc1=S [compound 4, 1,2-HOPTO] |
